From PubChem
Sampled rows, rich in hits. Any-hit rate of the full collection: about 3.5%.
Cneo AK release – causes C. neoformans cell lysis; lysis activity, % at 15 µM; adenylate kinase release luminescence, 4 h; normalised: neutral wells 0, clomiphene wells 100; actives 0.2% (n = 360,000);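 active = mean lysis activity across replicates of at least 80%, whatever share of replicates individually reach that level; inactive = mean lysis activity below 80%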
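Assay system: Cryptococcus neoformans yeast cells / Dosing: single-point compound dose / Timing: 4 h at 37 °C static, read 1 h later / Measured by: luminescence of released adenylate kinase using an AK detection reagent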
esBAF inh – SWI/SNF esBAF complex inhibition; mouse ES cells, Bmi1-luciferase knock-in reporter, 24 h; 100% = twice the neutral-well signal; reporter increase, % at 12.5 µM; actives 2% (n = 350,000); in the data active = activation above about 40%;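 note: 0% = median of the plate's neutral control wells and 100% = double that signal; a rise in the Bmi1 reporter signal indicates esBAF inhibition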
HIV Env fusion – blocks HIV Env-driven cell-cell fusion; actives 1.1% (n = 360,000); HeLa-JRFL Env/CEM21 cell fusion, luciferase; AID 651610; inhibition, % at 12.3 µM;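 active = mean replicate inhibition score of at least 50 and every replicate individually at or above 50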;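 note: 0% = plate neutral controls and 100% = maraviroc near 300 nM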
MITF TRPM1 HTS – MITF TRPM1 promoter activation in melanoma cells. AID 588334. SK-MEL-5 TRPM1-promoter luciferase, 24 h; % of positive control, neutral wells = 0. activation, % at 12.5 µM. actives 0.75% (n = 300,000);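 active = mean activation of at least 80% with every replicate also reaching 80%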;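 note: 0% = neutral control wells and 100% = parthenolide positive control wells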
Wnt bcat act – Wnt/beta-catenin pathway activation; Wnt/beta-catenin reporter cell assay, activator, plate reader; activation, % at 9.35 µM; actives 1.2% (n = 300,000); AID 743398; in the data active = activation above about 30%, passing the limit was not always enough;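 note: 0% = neutral control wells and 100% = positive control wells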
ERAP1 HTS inh – ERAP1 (human) enzyme inhibition; Q9NZ08; recombinant ERAP1, Leu-AMC fluorescence, 60 min; inhibition, % at 10.7 µM; actives 0.15% (n = 340,000); AID 652197;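 active = mean replicate inhibition of at least 30%, or all replicates individually reaching that 30% level; inactive = mean below 30% and not every replicate reaching it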;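 note: 0% = neutral control wells and 100% = L-leucinethiol positive control wells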
Target sequence (Q9NZ08 whole entry, looked up): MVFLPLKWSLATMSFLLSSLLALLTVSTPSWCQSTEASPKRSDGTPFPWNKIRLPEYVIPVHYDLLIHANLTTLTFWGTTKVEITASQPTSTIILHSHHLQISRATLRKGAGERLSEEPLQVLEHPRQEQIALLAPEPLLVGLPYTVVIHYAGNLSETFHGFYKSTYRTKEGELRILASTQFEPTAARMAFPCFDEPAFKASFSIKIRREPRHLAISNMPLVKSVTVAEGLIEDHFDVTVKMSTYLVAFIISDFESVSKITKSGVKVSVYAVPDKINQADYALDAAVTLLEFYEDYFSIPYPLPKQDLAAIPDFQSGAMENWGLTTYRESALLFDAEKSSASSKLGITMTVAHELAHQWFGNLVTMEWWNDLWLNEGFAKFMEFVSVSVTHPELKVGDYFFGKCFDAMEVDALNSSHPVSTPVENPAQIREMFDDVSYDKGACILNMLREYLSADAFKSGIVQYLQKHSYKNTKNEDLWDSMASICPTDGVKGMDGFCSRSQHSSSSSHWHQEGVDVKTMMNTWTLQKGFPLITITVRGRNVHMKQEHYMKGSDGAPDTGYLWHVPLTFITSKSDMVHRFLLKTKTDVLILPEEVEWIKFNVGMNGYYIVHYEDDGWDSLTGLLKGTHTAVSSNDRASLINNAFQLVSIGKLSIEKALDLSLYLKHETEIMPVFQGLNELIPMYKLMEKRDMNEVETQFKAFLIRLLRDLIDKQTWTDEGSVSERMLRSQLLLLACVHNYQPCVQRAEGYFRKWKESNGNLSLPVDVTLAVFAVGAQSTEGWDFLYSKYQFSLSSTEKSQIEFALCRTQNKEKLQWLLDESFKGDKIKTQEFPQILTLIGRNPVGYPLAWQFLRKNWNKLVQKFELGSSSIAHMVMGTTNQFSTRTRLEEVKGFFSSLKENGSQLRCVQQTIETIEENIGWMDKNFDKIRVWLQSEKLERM
* hit, by the source's call; ? = inconclusive; . = no result shown; [ ] = another dose, or the depositor's remark.

SMILES	Cneo AK release	esBAF inh	HIV Env fusion	MITF TRPM1 HTS	Wnt bcat act	ERAP1 HTS inh
O=C(Cc1ccccc1)Nc1cc2c(cc1Cl)OCCCO2	-2	64*	0	94*	14	-3
N#C[C@H]1[C@H](c2ccccc2)[C@H](CO)N1C(=O)CN1CCOCC1	-1	3	4[16.7 µM]	.	.	-3
C/C=C/c1cnc2c(c1)C(=O)N([C@H](C)CO)C[C@H](C)[C@@H](CN(C)C(=O)Cc1ccccc1)O2	-1	2	0[16.7 µM]	.	.	2
CCCCSc1nnc2c(n1)[nH]c1ccccc12	0	36	-51	65	62*	.
CCc1ccc(NC(=O)C(=O)c2ccccc2NC(C)=O)cc1	-1	27	-35	.	42*	0
C[C@@H]1CN([C@H](C)CO)C(=O)c2cccc(NC(=O)C3CC3)c2O[C@H]1CN(C)Cc1ccc(C(=O)O)cc1	97*	-15	-13[16.7 µM]	.	.	-4
COc1ccc(-c2cnc3c(c2)C(=O)N([C@H](C)CO)C[C@H](C)[C@H](CN(C)C(=O)Nc2cccc4ccccc24)O3)cc1	0	0	3[16.7 µM]	.	.	-1
CC(C)[C@H](NC(=O)c1ccco1)C(=O)NCc1ccccc1	-9	-2	-1	.	1	-3
O=c1cc(-c2ccc3c(c2)OCCO3)oc2ccc(Cl)cc12	-5	-9	-93	5	47*	.
Cc1cc(C)n(-c2nc3ccccc3nc2N2CCN(S(=O)(=O)c3ccc4ccccc4c3)CC2)n1	1	3	56*	-24	.	.
CCc1ccc(-c2ccc(SCC(=O)NC3CCCC3)nn2)cc1	0	47*	-21	.	24	2
CCC(=O)Nc1cccc(-c2ccc(N3CCN(C)CC3)nn2)c1	-3	41*	.	85*	.	.
COc1ccc(COC[C@]23NC(=S)N(C(=O)c4ccccc4)[C@H](c4ccccc4O2)[C@H]3CO[Si](C)(C)C(C)(C)C)cc1	-4	.	12[16.7 µM]	.	.	2
Cc1ccc(NC(=O)CC(NC(=O)c2ccccc2Cl)c2ccccc2)nc1 (centres undefined)	-1	-5	-3	3	-4	-2
O=Cc1cn(-c2ccccc2)nc1-c1cccc([N+](=O)[O-])c1	1	59*	-12	.	1	-2
CCc1cc2c(=O)n(C(C)C(=O)OC3CCCCC3)cnc2s1 (centres undefined)	0	?	.	100*	2	.
CCCCC(=O)N1CCCC(c2nc(-c3cccc(OC)c3)no2)C1 (centres undefined)	0	8	19	38	9	4
CCC(=O)Nc1ccc2c(c1)C(=O)N(C)C[C@@H](OC)[C@H](C)CN(Cc1cccc(F)c1)[C@H](C)CO2	56	-5	.	.	.	0
Cc1cc(NC(=O)c2ccc(-c3ccccc3[N+](=O)[O-])o2)no1	0	57*	.	.	-3	3
COc1cc(OC)c(OC)cc1CCC(C)NCCC(c1ccccc1)c1ccccc1 (centres undefined)	-1	-3	81*	-49	-5	-10
C[C@@H]1CN([C@H](C)CO)C(=O)Cc2cc(NC(=O)Nc3ccc(C(F)(F)F)cc3)ccc2O[C@H]1CN(C)C(=O)Nc1cccc2ccccc12	-3	-3	-13[16.7 µM]	.	.	-8
Cc1ccnc(NC(=O)CCC2CCCCC2)c1	-8	49*	-126	.	9	.
Cc1sc2nc(-c3ccc(Br)cc3)oc(=O)c2c1C	1	55*	.	.	.	.
Cc1nn2c(-c3ccc(Cl)cc3)ccnc2c1-c1ccccc1	-3	57*	-69	.	10	.
CCCNC(=O)N(C)C[C@H]1Oc2ncc(-c3ccc(F)cc3)cc2C(=O)N([C@H](C)CO)C[C@@H]1C	-1	-4	3[16.7 µM]	.	.	4
SMILES	Cneo AK release	esBAF inh	HIV Env fusion	MITF TRPM1 HTS	Wnt bcat act	ERAP1 HTS inh
CO[C@H]1CN(C)C(=O)c2ccc(NS(C)(=O)=O)cc2OC[C@H](C)N(C(=O)C2CCC2)C[C@@H]1C	-2	-4	.	.	.	-2
O=[N+]([O-])c1cccc(-c2ccc(C(=S)N3CCOCC3)o2)c1	-9	29	-137	23	-3	0
CCCC(=O)Nc1ccc2c(c1)OC[C@H](C)N(Cc1ccncc1)C[C@H](C)[C@H](OC)CN(C)C2=O	1	6	63*[16.7 µM]	.	.	12
O=C(c1ccc(F)cc1)N1CC(=O)N2[C@@H](CO)[C@H](c3ccc(C#CC4CC4)cc3)[C@@H]2C1	.	.	.	.	.	0
Cc1n[nH]c(=S)n1/N=C/c1ccccc1OCc1ccc(Cl)cc1	2	52*	-64	58	.	.
CSc1cccc(NC(=O)/C=C/c2ccco2)c1	.	.	-56	27	7	0
